From PubChem BioAssay come the findings set out here.

Calls of active or inactive are those of the source.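 The calls were made as follows, unless noted: active = viability at or under a set limit in both replicates, limit being median viability minus 3 SD (cut at about 48% in these data, passing the limit was not always enough); inconclusive = at or under the limit in just one replicate; inactive = at or above the limit in both replicates.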

The nature of test [1]: reduced viability of SK-BR-3 breast cancer cells – cell-based, 24 h, human, pilot screen (AID 572;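 active = viability at or below 10% of carrier control in both of two separate runs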;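 also: compound exposure lasted between 18 and 24 h rather than exactly 24 h; 100% = carrier-treated control wells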). As to conditions: SK-BR-3 viability, CellTiter-Glo luminescence, at 10 µM, stronger effect = lower value. (Cellular ATP, detected with luciferase, serves as a proxy for viable cell number.)
Test [2] is described as follows: HUVEC growth inhibition – cell-based, human, primary screen (AID 575;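 active = viability at or below 30% in both replicate assays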;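 also: 100% = median of untreated cell wells with 0.1% DMSO on each plate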). The settings on record: HUVEC proliferation, CellTiter-Glo luminescence, 72 h; at 10 µM; stronger effect = lower value. Summed up: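 System: primary human umbilical vein endothelial cells; Quantity: 1250 endothelial cells in each well; Buffer or medium: supplemented EBM, 2% fetal bovine serum; Doses: one dose, 10 µM final, 0.1% DMSO; Incubation: 72 h compound incubation; Technique: ATP-based CellTiter-Glo luminescent read; Evaluation: percent of median DMSO-control luminescence; Controls: vehicle and MePR control wells.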

A short description of test [3]: H69AR cell proliferation blockers – human, duplicate replicates, primary screen (AID 580).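 Also: 100% = mean luminescence of untreated wells and 0% = no signal.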 As to conditions: H69AR lung tumor cells viability, ATP luminescence, 72 h; at 10 µM; stronger effect = lower value.
A short description of test [4]: MRP1 drug-resistance reversers in H69AR cells – cell-based, doxorubicin co-treatment, pilot screen (AID 601;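 active = viability loss from added drug above about 55%, and viability with drug at most 40%, in both replicates, limit read from the data, passing the limit was not always enough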). The settings on record: CellTiter-Glo, 72 h, at 10 µM; for differential viability (reversal): stronger effect = higher value.
Test [5] in a line: yeast transport mutant growth inhibition pilot in 384-well plates, post-Golgi transport modulator project (AID 636; in the data active = inhibition above about 31%). The settings on record: absorbance 615 nm, about 18 h, stronger effect = higher value.
A short description of test [6]: growth suppression of yeast trafficking mutant, preliminary HTS, modulators of trafficking downstream of Golgi apparatus project, 1536-format plate, OD 615 nm (AID 637; in the data active = inhibition above about 30%). The settings on record: yeast transport mutant growth, absorbance 615 nm, 18 h; stronger effect = higher value.
The mark [7] stands for this setting: H69AR cells + 2 uM doxorubicin, measured here: viability with 2 uM doxorubicin, stronger effect = lower value.
[8] abbreviates: H69AR cells, compound alone cytotoxicity.

The viability is a read-out of living cells in per cent, often relative to untreated cells. What is called inhibition is the relative decrease from the control value, in per cent. Turning to `COc1cccc(/C=N/n2c(-c3ccco3)nc3ccccc3c2=O)c1`, the viability in test [1] was 71% (inactive); in test [2], 105% (inactive); in test [3], 73.2% (inactive); in test [4] (setting [7]), 85.4%; in test [4] (setting [8]), 73.2%. Also, the differential viability (reversal) in test [4] (H69AR cells + 2 uM doxorubicin) is -12.3% (inactive). The inhibition is -6.76% (inactive) in test [5] and 2.36% (inactive) in test [6].

Turning to `CCOC(=O)CSc1nnc(-c2ccc(NS(=O)(=O)c3ccc(C)cc3)cc2)o1`, the viability in test [1] was 87% (inactive); in test [2], 56% (inactive); in test [3] it was 91.5% (inactive); in test [4] (setting [7]), 86.4%; in test [4] (setting [8]) it was 91.5%. In test [4] (H69AR cells + 2 uM doxorubicin), the differential viability (reversal) is 5.14% (inactive). In addition, the inhibition was -4.29% (inactive) in test [5] and -5.67% (inactive) in test [6].

As for `CC(C)(C)C(=O)NC1CCN(C(=O)N2CCCC2)CC1`, the viability in test [1] is 93% (inactive); in test [2] it was 102% (inactive); in test [3] it was 94.5% (inactive); in test [4] (setting [7]), 83.2%; in test [4] (setting [8]) it was 94.5%. Also, the differential viability (reversal) in test [4] (H69AR cells + 2 uM doxorubicin) was 11.3% (inactive). Moreover, the figures for the inhibition in test [5] and in test [6] were -8.24% (inactive) and 2.91% (inactive), respectively.

With `CN(C)c1ccc(NC(=O)c2ccncc2)c2ccccc12`, the viability was 113% (inactive) in test [1]; 108% (inactive) in test [2]; 101% (inactive) in test [3]; 95.2% in test [4] (setting [7]); 101% in test [4] (setting [8]). Moreover, the differential viability (reversal) in test [4] (H69AR cells + 2 uM doxorubicin) is 5.85% (inactive). Further, the inhibition was -7.43% (inactive) in test [5] and -0.73% (inactive) in test [6].

Regarding `Cn1cnnc1Sc1nc2c(c(=O)n(C)c(=O)n2C)n1Cc1ccccc1Cl`, the viability in test [1] is 72% (inactive); in test [2] it was 98.5% (inactive); in test [3] it was 90.3% (inactive); in test [4] (setting [7]) it was 92.4%; in test [4] (setting [8]), 90.3%. For the same compound, in test [4] (H69AR cells + 2 uM doxorubicin), the differential viability (reversal) was -2.15% (inactive). Also, the results for the inhibition in test [5] and in test [6] were -3.7% (inactive) and 0.91% (inactive), respectively.

Regarding `CC1(C)CC(=O)C2=C(C1)N(CC1CCCO1)C(=O)C2(O)C(F)(F)F` (stereo not drawn), the viability in test [1] is 98% (inactive); in test [2] it was 97.5% (inactive); in test [3], 101% (inactive); in test [4] (setting [7]) it was 97.7%; in test [4] (setting [8]), 101%. Further, the differential viability (reversal) in test [4] (H69AR cells + 2 uM doxorubicin) was 3.08% (inactive). The inhibition in test [5] is -5.95% (inactive); in test [6], -6.36% (inactive).

Consider `CCCCc1c(O)nc(SCC(=O)Nc2ccc3c(c2)CCC3)[nH]c1=O`, for which the viability was 96% (inactive) in test [1]; 79.7% (inactive) in test [2]; 94.8% (inactive) in test [3]; 83.9% in test [4] (setting [7]); 94.8% in test [4] (setting [8]). Further, the differential viability (reversal) in test [4] (H69AR cells + 2 uM doxorubicin) is 10.9% (inactive). For the same compound, the inhibition in test [5] is -3.73% (inactive); in test [6] it was -2.91% (inactive).

Take `CCn1nnnc1SCC(=O)N1c2ccccc2CCc2ccccc21`: the viability in test [1] was 86% (inactive); in test [2], 99.1% (inactive); in test [3], 86.7% (inactive); in test [4] (setting [7]), 92.6%; in test [4] (setting [8]), 86.7%. The differential viability (reversal) in test [4] (H69AR cells + 2 uM doxorubicin) was -5.9% (inactive). Also, the inhibition in test [5] is -9.07% (inactive); in test [6], -0.18% (inactive).

With `CC1Oc2ccccc2N(Cc2ccccc2Cl)C1=O` (stereo not drawn), the viability in test [1] was 77% (inactive); in test [2] it was 110% (inactive); in test [3], 89.1% (inactive); in test [4] (setting [7]), 77.8%; in test [4] (setting [8]), 89.1%. The differential viability (reversal) in test [4] (H69AR cells + 2 uM doxorubicin) was 11.3% (inactive). Moreover, the figures for the inhibition in test [5] and in test [6] were -5.34% (inactive) and 2% (inactive), respectively.

In the case of `C/C(Nc1cccc(F)c1)=C(/C#N)C(N)=O`, the viability in test [1] is 107% (inactive); in test [2] it was 122% (inactive); in test [3] it was 99.2% (inactive); in test [4] (setting [7]), 93.9%; in test [4] (setting [8]), 99.2%. Further, the differential viability (reversal) in test [4] (H69AR cells + 2 uM doxorubicin) is 5.34% (inactive). Moreover, the results for the inhibition in test [5] and in test [6] were -4.32% (inactive) and -5.64% (inactive), respectively.

On to `COCCn1nnnc1C(c1cc2ccc(OC)cc2[nH]c1=O)N1CCc2ccccc2C1` (stereo not drawn), for which the viability in test [1] is 89% (inactive); in test [2], 90.4% (inactive); in test [3], 85.6% (inactive); in test [4] (setting [7]), 98.9%; in test [4] (setting [8]) it was 85.6%. For the same compound, the differential viability (reversal) in test [4] (H69AR cells + 2 uM doxorubicin) was -13.3% (inactive). For the same compound, the inhibition is -1.64% (inactive) in test [5] and 4.52% (inactive) in test [6].
